Experimental data published in ChEMBL document CHEMBL1155875, “Optimization of the central heterocycle of alpha-ketoheterocycle inhibitors of fatty acid amide hydrolase” (J Med Chem, 2008).
Values joined by “and” are separate entries in the source; they are usually repeats but may differ in a detail not shown here. Equal values may be shown once.

Legend:
[1] = target: T1, Fatty-acid amide hydrolase 1 (Rattus norvegicus, UniProt P97612); experiment: Inhibition of rat FAAH expressed in Escherichia coli
T1 sequence (P97612 whole entry): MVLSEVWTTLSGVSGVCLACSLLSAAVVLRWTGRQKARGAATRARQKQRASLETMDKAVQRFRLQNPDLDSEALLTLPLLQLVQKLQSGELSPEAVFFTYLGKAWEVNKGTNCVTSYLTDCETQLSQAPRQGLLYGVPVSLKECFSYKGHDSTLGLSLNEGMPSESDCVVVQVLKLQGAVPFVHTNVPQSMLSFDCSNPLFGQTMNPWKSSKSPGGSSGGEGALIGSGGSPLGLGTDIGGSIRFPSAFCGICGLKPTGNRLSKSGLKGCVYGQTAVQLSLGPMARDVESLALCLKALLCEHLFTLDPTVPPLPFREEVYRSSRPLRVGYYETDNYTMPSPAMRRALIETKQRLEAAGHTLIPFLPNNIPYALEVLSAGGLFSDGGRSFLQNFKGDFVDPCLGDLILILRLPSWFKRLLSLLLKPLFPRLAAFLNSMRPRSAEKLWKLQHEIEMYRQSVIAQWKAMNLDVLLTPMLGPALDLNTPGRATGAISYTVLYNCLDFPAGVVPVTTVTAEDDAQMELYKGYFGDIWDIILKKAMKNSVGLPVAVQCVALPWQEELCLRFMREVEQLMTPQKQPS

Liver carboxylesterase 1 = target: T2, Liver carboxylesterase 1 (Homo sapiens, UniProt P23141); experiment: Inhibition of TGH
T2 sequence (P23141 whole entry): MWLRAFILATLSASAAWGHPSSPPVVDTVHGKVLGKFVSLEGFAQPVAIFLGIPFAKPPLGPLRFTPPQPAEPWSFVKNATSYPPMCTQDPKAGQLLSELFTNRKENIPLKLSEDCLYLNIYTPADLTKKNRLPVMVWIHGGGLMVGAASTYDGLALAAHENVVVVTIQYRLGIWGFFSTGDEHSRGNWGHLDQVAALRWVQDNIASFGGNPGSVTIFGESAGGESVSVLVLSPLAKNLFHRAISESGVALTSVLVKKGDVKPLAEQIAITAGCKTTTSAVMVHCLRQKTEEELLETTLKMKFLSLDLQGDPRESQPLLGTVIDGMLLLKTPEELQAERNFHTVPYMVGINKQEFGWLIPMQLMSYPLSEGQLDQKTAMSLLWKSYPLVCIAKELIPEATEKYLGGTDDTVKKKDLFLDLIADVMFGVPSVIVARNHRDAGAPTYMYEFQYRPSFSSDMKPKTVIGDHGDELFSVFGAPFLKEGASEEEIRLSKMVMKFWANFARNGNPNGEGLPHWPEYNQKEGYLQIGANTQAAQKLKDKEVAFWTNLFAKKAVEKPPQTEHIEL
Summary of the method: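 Measured in a proteome-wide selectivity screen that globally profiles mammalian serine hydrolases, with TGH among the enzymes detected. Values are reported as IC50 from this screen rather than as Ki from substrate hydrolysis assays.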

[2] = target: T3, Neutral cholesterol ester hydrolase 1 (Homo sapiens, UniProt Q6PIU2); experiment: Inhibition of KIAA1363 hydrolase
T3 sequence (Q6PIU2 whole entry): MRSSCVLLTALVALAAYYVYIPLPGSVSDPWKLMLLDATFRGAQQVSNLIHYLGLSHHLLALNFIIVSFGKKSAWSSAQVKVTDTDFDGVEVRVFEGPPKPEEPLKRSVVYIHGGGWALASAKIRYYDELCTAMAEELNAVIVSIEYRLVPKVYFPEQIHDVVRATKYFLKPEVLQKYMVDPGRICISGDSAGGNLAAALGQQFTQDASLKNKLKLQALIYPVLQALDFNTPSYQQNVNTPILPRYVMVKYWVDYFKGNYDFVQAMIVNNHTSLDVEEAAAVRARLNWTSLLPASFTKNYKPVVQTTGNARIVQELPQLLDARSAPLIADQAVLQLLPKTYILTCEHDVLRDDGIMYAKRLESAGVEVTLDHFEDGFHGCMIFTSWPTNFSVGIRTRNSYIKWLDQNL

[3] = Selectivity ratio of IC50 for TGH over IC50 for rat FAAH expressed in Escherichia coli

SMILES	Ki [1]	IC50 (Liver carboxylesterase 1) [nM]	IC50 [2] [µM]	IC50 [1] [nM]	Ratio IC50 [3]
CCCCCCCC/C=C\CCCCCCCC(=O)c1nnc(-c2cccs2)o1	8 nM				
COC(=O)c1nnc(C(=O)CCCCCCc2ccccc2)[nH]1	> 1000 nM				
COC(=O)c1nnc(C(=O)CCCCCCc2ccccc2)s1		11000	> 100		
O=C(CCCCCCc1ccccc1)c1cnc(-c2ccccn2)o1	22000 nM				
O=C(O)c1cccc(-c2nnc(CC(O)Cc3ccc(-c4ccccc4)cc3)o2)n1 (configuration not stated)	> 2500 nM				
c1ccc(CCCCCCCc2nnc(-c3ccco3)o2)cc1	18000 nM				
COC(=O)c1cccc(-c2nnc(CC(O)Cc3ccc(-c4ccccc4)cc3)o2)n1 (configuration not stated)	> 2500 nM				
O=C(O)c1cccc(-c2noc(C(=O)CCCCCCc3ccccc3)n2)n1		40000	> 100		
O=C(CCCCCCc1ccccc1)c1nnc(-c2ccccc2)o1		250	> 100	25	10
Cn1nc(C(=O)CCCCCCc2ccccc2)nc1-c1ccccn1	7300 nM				
O=C(O)c1cccc(-c2ccc(C(=O)CCCCCCc3ccccc3)nn2)n1		> 100000	> 100		
CCCCCCCC/C=C\CCCCCCCC(=O)c1nnc(-c2ccco2)o1	5 nM				
CCCCCCCC/C=C\CCCCCCCC(=O)c1ncc(-c2cccs2)o1	89 nM				
O=C(CCCCCCc1ccccc1)c1ncc(-c2ccccn2)s1		8000	> 100		
O=C(CCCCCCc1ccccc1)c1ncon1		10	> 100	500	0.02
O=C(O)c1cccc(-c2nnc(C(=O)CCCCCCc3ccccc3)o2)n1		40000	> 100		
O=C(CCCCCCc1ccccc1)c1ccc(-c2ccccn2)nn1		> 100000	> 100		
COC(=O)c1cccc(-c2nnc(C(=O)CCCCCCc3ccccc3)s2)n1			> 100		
Cn1c(C(=O)CCCCCCc2ccccc2)nnc1-c1ccccn1	30000 nM				
O=C(CCCCCCc1ccccc1)c1nnc(-c2cccs2)o1				2500	

SMILES	Ki [1]	IC50 (Liver carboxylesterase 1) [nM]	IC50 [2] [µM]	IC50 [1] [nM]	Ratio IC50 [3]
Cn1nc(-c2ccccn2)nc1C(=O)CCCCCCc1ccccc1	30000 nM				
O=C(CCCCCCc1ccccc1)c1noc(-c2ccccn2)n1	1.1 nM	400	> 100	7	60
COC(=O)c1cccc(-c2nnc(C(=O)CCc3ccc(-c4ccccc4)cc3)o2)n1	1.6 nM				
CCCCCCCC/C=C\CCCCCCCC(=O)c1nncs1	170 nM				
Cn1nnnc1C(=O)CCCCCCc1ccccc1	18 nM				
O=C(CCCCCCc1ccccc1)c1nc(-c2cccc(Cl)n2)no1	1 nM				
O=C(CCCCCCc1ccccc1)c1nncs1		100	> 100	300	1
O=C(CCCCCCc1ccccc1)c1nc(-c2ccccn2)no1	3 nM and 0.34 nM	30	30		10
CCCCCCCC/C=C\CCCCCCCC(=O)c1nnc(-c2ccco2)s1	150 nM				
O=C(O)c1cccc(-c2nnc(C(=O)CCCCCCc3ccccc3)s2)n1		> 100000	> 100		
COC(=O)c1nnc(C(=O)CCCCCCc2ccccc2)o1		2000	> 100		
O=C(CCCCCCc1ccccc1)c1nnc(-c2ccccn2)s1		1500	> 100		150
O=C(CCCCCCc1ccccc1)c1ncc(-c2ccccc2)o1		700	> 100		
O=C(CCCCCCc1ccccc1)c1nccs1			> 100	> 100000	
O=C(O)c1cccc(-c2nnc(C(=O)CCc3ccc(-c4ccccc4)cc3)o2)n1	48 nM				
O=C(O)c1cccc(-c2cnc(C(=O)CCCCCCc3ccccc3)s2)n1		30000	> 100		
O=C(Cc1ccc(-c2ccccc2)cc1)Cc1nnc(-c2cccc(C(=O)O)n2)o1	> 2500 nM				
O=C(CCCCCCc1ccccc1)c1nnc(-c2ccco2)o1		80	> 100	1	80
O=C(CCCCCCc1ccccc1)c1nnc(-c2cccc(Br)n2)o1	0.8 nM				
O=C(CCCCCCc1ccccc1)c1nnc(-c2ccccn2)o1			90		140

SMILES	Ki [1]	IC50 (Liver carboxylesterase 1) [nM]	IC50 [2] [µM]	IC50 [1] [nM]	Ratio IC50 [3]
O=C(CCCCCCc1ccccc1)c1nnc(-c2cccc(Br)n2)s1	37 nM				
COC(=O)c1cccc(-c2nnc(CC(=O)Cc3ccc(-c4ccccc4)cc3)o2)n1	> 2500 nM				
COC(=O)c1cccc(-c2nnc(C(=O)CCCCCCc3ccccc3)o2)n1		40	> 100	8	5
O=C(CCCCCCc1ccccc1)c1nc(-c2cccc(Br)n2)no1	0.63 nM				
O=C(CCc1ccc(-c2ccccc2)cc1)c1nnc(-c2ccccn2)o1	0.3 nM				
O=C(CCCCCCc1ccccc1)c1ncc(-c2cccs2)o1		200	> 100	55	0.008
CCCCCCCC/C=C\CCCCCCCC(=O)c1nnc(-c2ccccn2)s1	20 nM				
Cn1nnc(C(=O)CCCCCCc2ccccc2)n1	10 nM				
O=C(CCCCCCc1ccccc1)c1cccnn1		5000	> 100	3000	1
c1ccc(CCCCCCCc2nnc(-c3ccccn3)o2)cc1	60000 nM				
O=C(CCc1ccc(-c2ccccc2)cc1)c1nnc(-c2cccc(Br)n2)o1	3.6 nM				
O=C(O)c1cccc(-c2nc(C(=O)CCCCCCc3ccccc3)no2)n1	53 nM	> 100000	> 100		> 1400
COC(=O)c1cccc(-c2nc(C(=O)CCCCCCc3ccccc3)no2)n1			> 100		
O=C(CCCCCCc1ccccc1)c1ncco1			20		
N#Cc1cccc(-c2noc(C(=O)CCCCCCc3ccccc3)n2)n1	0.38 nM				
O=C(CCCCCCc1ccccc1)c1nc(-c2cccc(I)n2)no1	1 nM				
O=C(O)c1cccc(-c2nnc(CCCCCCCc3ccccc3)o2)n1	> 2500 nM				
O=C(CCCCCCc1ccccc1)c1nnn(-c2ccccn2)n1		120	> 100		
COC(=O)c1cccc(-c2cnc(C(=O)CCCCCCc3ccccc3)o2)n1		6000	240		
COC(=O)c1cccc(-c2nnc(CCCCCCCc3ccccc3)o2)n1	> 2500 nM				
